Bioassay records: PubChem, The Scripps Research Institute Molecular Screening Center
Compounds with a hit are over-represented: about 4.7% of the library has one in this group of screens.
AHR act = AHR activators, primary screen, cell-based, luminescence, luciferase reporter, human | Aryl hydrocarbon receptor (Homo sapiens), P35869 | AHR-responsive luciferase reporter cells | activation, % at 5 µM | actives 2.5% (n = 320,000); in the data active = activation above about 47%;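 also: 0% = vehicle wells and 100% = reference agonist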
FXN GAA850 act = FXN promoter activators, primary screen, cell-based, luciferase luminescence, HEK293 lucGAA850; AID 540364, 2011; HEK293 lucGAA850 FXN promoter luciferase reporter, 24 h; percent of 10 µM SAHA response; activation, % at 6 µM; actives 0.56% (n = 360,000);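 active = activation above the average of all compounds screened plus 3 SD, cutoff fixed separately per campaign, cut at about 7.5% in these data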;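 also: 0% = DMSO wells and 100% = 10 µM SAHA wells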
MC4R antagonist = MC4R antagonists of cAMP signaling, primary screen, cell-based, TR-FRET, antagonist arm of biased-ligand search. Melanocortin receptor 4 (Homo sapiens), P32245. MC4R-expressing cells, MTII-stimulated cAMP, LANCE TR-FRET. actives 0.48% (n = 360,000). inhibition, % at 6.5 µM;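 active = inhibition above its plate's cutoff, the mean of tested wells on that plate plus 3 SD, cut at about 29% in these data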;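 also: 0% = Melanotan II alone and 100% = Melanotan II plus saturating MCL0020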
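system = U2OS cells with stable human MC4R expression | also added = Melanotan II challenge after compound preincubation | dosing = one concentration, 6.5 µM nominal | incubation = compound 30 min, challenge 1 h, detection 1 h | measured by = TR-FRET with Eu-cAMP and labeled anti-cAMP, 671 nm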
HTR2A ag = mouse Htr2a agonists via beta-arrestin recruitment, primary screen, cell-based, luminescence | actives 0.66% (n = 360,000) | CHO-K1 mHTR2A beta-arrestin complementation; percent of 30 µM serotonin response | AID 624169, 2012 | 5-hydroxytryptamine receptor 2A (Mus musculus), P35363 | activation, % at 7.6 µM;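 active = activation above a run cutoff, the mean activation of all tested compounds plus 3 SD, cut at about 14% in these data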;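 also: 0% = plate median of compound wells and 100% = 30 µM serotonin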
MC4R barr agon = MC4R agonists recruiting beta-arrestin, primary screen, cell-based, luminescence, agonist arm of biased-ligand search; Melanocortin receptor 4 (Homo sapiens), P32245; U2OS MC4R beta-arrestin complementation; percent of melanotan II response, DMSO zero; activation, % at 8.9 µM; actives 0.98% (n = 360,000); AID 540308, 2011;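 active = activation above a per-plate cutoff, the mean activation of sample wells on that plate plus 3 SD, cut at about 8% in these data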
AHR act cf = AHR activators, confirmation, cell-based, luminescence, luciferase reporter, human; actives 87% (n = 2,300); activation, % at 9 µM; AID 2845, 2010; shares compounds with AHR act; human cells, AHR-responsive luciferase reporter; in the data active = activation above about 49%;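 also: HepG2 hepatoma cells carrying a DRE-driven firefly luciferase reporter; 0% = vehicle wells and 100% = reference agonist wells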
PXR counter = human PXR activators, counter-screen for AHR activator project, cell-based, luciferase luminescence; activation, % at 11.6 µM; cell-based PXR reporter; shares compounds with AHR act; AID 434939, 2010; actives 88% (n = 2,300); in the data active = activation above about 11%;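 also: human hepatoma DPX-2 cells expressing full-length human PXR; 0% = DMSO and 100% = reference agonist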
Target sequence (O75469 whole entry, looked up): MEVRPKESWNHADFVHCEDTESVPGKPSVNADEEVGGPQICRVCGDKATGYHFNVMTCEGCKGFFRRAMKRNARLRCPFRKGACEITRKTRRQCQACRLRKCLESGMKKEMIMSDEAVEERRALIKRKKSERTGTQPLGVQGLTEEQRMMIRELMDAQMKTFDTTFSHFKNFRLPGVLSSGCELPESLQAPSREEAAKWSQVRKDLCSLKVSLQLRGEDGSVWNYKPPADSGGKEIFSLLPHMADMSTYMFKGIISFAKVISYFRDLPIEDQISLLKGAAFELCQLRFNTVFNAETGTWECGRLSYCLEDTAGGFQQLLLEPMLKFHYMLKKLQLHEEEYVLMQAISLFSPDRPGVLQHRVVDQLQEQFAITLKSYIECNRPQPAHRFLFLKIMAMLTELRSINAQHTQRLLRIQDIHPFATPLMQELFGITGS
An asterisk follows results filed as active.

`CCCC(C(=O)NNC(=O)c1cc(C)oc1C)c1ccccc1` (stereo not given) gave AHR act 6, FXN GAA850 act -1, MC4R antagonist 1, HTR2A ag 5 and MC4R barr agon 0.
Screening CSCc1c(C(=O)Nc2ccc(N3CCOCC3)cc2)oc2ccccc12 returned AHR act 87*, FXN GAA850 act 1, MC4R antagonist 5, HTR2A ag -8, MC4R barr agon 1, AHR act cf 95* and PXR counter 13*.
Screening C1CCC(c2nn3c(-c4n[nH]c5c4CCC5)nnc3s2)CC1 returned AHR act -11, FXN GAA850 act 3, MC4R antagonist -4, HTR2A ag 4 and MC4R barr agon -1.
Cc1cc(C)c2[nH]c(O)c(N=NC3=NC(=O)CS3)c2c1 was read as AHR act 95*, FXN GAA850 act 2, MC4R antagonist -25, HTR2A ag -4, MC4R barr agon -3, AHR act cf 118* and PXR counter 16*.
For CC(NC(=O)Cn1ccsc1=N)C12CC3CC(CC(C3)C1)C2 (stereo not given) the results were AHR act 3, FXN GAA850 act 2, MC4R antagonist 0, HTR2A ag -4 and MC4R barr agon 2.
Brc1ccc(-c2nc(-c3ccncc3)no2)o1 was read as AHR act 16, FXN GAA850 act 3, MC4R antagonist 1, HTR2A ag 2 and MC4R barr agon 2.
Screening COC(=O)c1sccc1NC(=O)c1ccc(C(C)C)cc1 returned AHR act 95*, FXN GAA850 act 0, MC4R antagonist 11, HTR2A ag 8, MC4R barr agon 3, AHR act cf 97* and PXR counter 15*.
Screening COCc1cc(=O)n2[nH]c(-c3cccc(Br)c3)cc2n1 returned AHR act 120*, FXN GAA850 act 5, MC4R antagonist -2, HTR2A ag -2, MC4R barr agon -2, AHR act cf 115* and PXR counter 13*.
Screening O=C(NCCc1ccc(O)c(Br)c1)c1ccc(Br)o1 returned HTR2A ag -5.
Screening COc1ccc(CN2CCC[C@]3(N[C@H](c4ccccc4)[C@@H]4C(=O)N(C)C(=O)[C@@H]43)C2=O)cc1 returned FXN GAA850 act 0, MC4R antagonist 1, HTR2A ag 4 and MC4R barr agon 3.
Screening O=C(O)c1cc([N+](=O)[O-])c(NCc2cccnc2)c([N+](=O)[O-])c1 returned AHR act 0, FXN GAA850 act 4, MC4R antagonist -1, HTR2A ag 0 and MC4R barr agon 0.
Screening CC(C(=O)Nc1ccc2c(c1)OCO2)n1cnc2c1c(=O)n(C)c(=O)n2C (stereo not given) returned AHR act 1, FXN GAA850 act 1, MC4R antagonist -1, HTR2A ag -3 and MC4R barr agon -1.
For Cc1ccc2c(c1)N=C(c1ccc(Cl)cc1)CO2 the results were AHR act 135*, FXN GAA850 act 3, MC4R antagonist -9, HTR2A ag -2, MC4R barr agon -1, AHR act cf 108* and PXR counter 31*.
COc1ccc2nc(NC(=O)CSc3n[nH]c(N)n3)sc2c1 was read as AHR act 94*, FXN GAA850 act 2, MC4R antagonist 12, HTR2A ag 6, MC4R barr agon -5, AHR act cf 108* and PXR counter 22*.
`O=C(/C=C/c1ccc(F)cc1)N1CCc2ccccc2C1` gave AHR act 100*, FXN GAA850 act 3, MC4R antagonist 5, HTR2A ag -2, MC4R barr agon -2, AHR act cf 136* and PXR counter 60*.
Cc1ccc(NC(=O)CSc2nnc(NC3CC3)s2)cc1S(=O)(=O)N1CCOCC1 was read as FXN GAA850 act 0, MC4R antagonist 12, HTR2A ag 2 and MC4R barr agon 1.
Screening C/C=C/C(=O)OCC(=O)Nc1cc(-c2cc(C)c(C)cc2C)nn1-c1ccccc1 returned AHR act 105*, FXN GAA850 act 2, MC4R antagonist 5, HTR2A ag -8, MC4R barr agon -1, AHR act cf 90* and PXR counter 85*.
Screening O=C1NC(=Nc2ccccc2)/C(=C/c2ccco2)S1 returned AHR act 84*, FXN GAA850 act 0, MC4R antagonist -4, HTR2A ag -1, MC4R barr agon -2, AHR act cf 34 and PXR counter 20*.
C=C1CCN([C@@H](CC(C)C)C(=O)NCc2ccccc2)S(=O)(=O)c2ccccc21 was read as AHR act 0, FXN GAA850 act 1, MC4R antagonist 5, HTR2A ag -2 and MC4R barr agon 0.
For Clc1ccccc1N/N=C/c1ccc2c(c1)OCO2 the results were AHR act 80*, FXN GAA850 act 3, MC4R antagonist -3, HTR2A ag -4, MC4R barr agon 2, AHR act cf 66* and PXR counter 35*.
Cc1cccc(C)c1NC(=O)c1ccc2sc([C@@H]3O[C@H](CO)[C@H](O)[C@H](O)[C@H]3O)nc2c1 was read as FXN GAA850 act 1, MC4R antagonist 2, HTR2A ag 3 and MC4R barr agon -2.
For O=C(CNCc1ccc(Cl)cc1)Nc1cc(S(=O)(=O)N2CCCC2)ccc1Cl the results were FXN GAA850 act 0, MC4R antagonist 5, HTR2A ag -9 and MC4R barr agon -1.
O=C(O)CCCN1C(=O)/C(=C\c2ccccc2OCc2ccccc2)SC1=S was read as AHR act -4, FXN GAA850 act -1, MC4R antagonist 10, HTR2A ag 10 and MC4R barr agon 0.
Screening COc1ccc(S(=O)(=O)N2CCOCC2)cc1NC(=O)c1cc2ccccc2o1 returned FXN GAA850 act 2, MC4R antagonist 6, HTR2A ag -2 and MC4R barr agon -4.
`Cc1ccc(Nc2nc(-c3ccc(C)cc3)c(CC(=O)O)s2)cc1` gave AHR act 85*, FXN GAA850 act 3, MC4R antagonist 6, HTR2A ag -1, MC4R barr agon -1, AHR act cf 9 and PXR counter 8.
Cc1ccc2nc(SCc3nc4c(cnn4-c4ccccc4)c(=O)[nH]3)[nH]c2c1 was read as AHR act 121*, FXN GAA850 act 1, MC4R antagonist -12, HTR2A ag 3, MC4R barr agon 3, AHR act cf 29 and PXR counter 37*.
